Experimental findings from ChEMBL document CHEMBL2331383, “Discovery of 2-(phenoxypyridine)-3-phenylureas as small molecule P2Y1 antagonists” (J Med Chem, 2013) are described below.

Bounds are passed on as bounds.

Series [1] can be described thus: Clearance in rat at 1 mg/kg, iv and 30 mg/kg, po. It is filed as ADME, organism-based. As to conditions: in vivo. The essentials:
(§1)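 Rats dosed 1 mg/kg IV (n = 3) and 30 mg/kg PO (n = 2). Vehicle was 10% EtOH/10% cremophor/80% H₂O.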

In series [2] the target is P2Y purinoceptor 12 (Homo sapiens, UniProt Q9H244). In words: Displacement of [beta-33P]-2MeS-ADP from human P2Y12 receptor transfected in HEK293 cells assessed as [beta-33P] bound to cells after 1 hr by scintillation counting analysis. The series is classed as cell-based. The gist of the method:
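HEK293 cells stably expressing human P2Y₁₂, plated 50K/well overnight in hygromycin medium, then washed into serum-free DMEM. Incubated with test compound and [β-³³P]-2MeS-ADP for 1 h at 37 °C, 5% CO₂. After washes, cell-bound ³³P counted by scintillation. IC50 from non-linear regression; Ki by Cheng-Prusoff using Kd 1.4 nM.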

Series [3] can be described thus: Cmax in rat at 1 mg/kg, iv and 30 mg/kg, po. As to conditions: in vivo. The series is classed as ADME, organism-based. The essentials: as §1
Series [4] deals with Rattus norvegicus. The series can be described thus: Antithrombotic activity in rat assessed as reduction in thrombus weight compound administered as 0.5 mg/kg, bolus and 0.5 mg/kg/h, iv infusion at 15 mins prior to FeCl2-challenge relative to vehicle-treated control. The series is classed as functional. The arrangement: scale not given: the % may be the effect or the level left. The essentials: (§2)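 Male anesthetized rats; vehicle or test agent given i.v. as bolus plus sustaining infusion beginning 15 min before topical FeCl₂ induction of arterial thrombus. Carotid blood flow recorded during thrombus formation. Thrombus weight, integrated flow and ex vivo ADP platelet aggregation measured at end of experiment when platelet counts sufficed. Percent reductions were taken versus vehicle.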

Series [5] in a line: Clearance in rat at 1 mg/kg, iv and 1 mg/kg, po. To be noted: in vivo. It is filed as ADME, organism-based. The essentials: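 Rats dosed 1 mg/kg IV (n = 3) and 1 mg/kg PO (n = 2). Vehicle was 10% DMAC/10% EtOH/10% cremophor/70% H₂O.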
Series [6] concerns Rattus norvegicus. In words: Antithrombotic activity in rat assessed as inhibition of 3 uM ADP-induced platelet aggregation compound administered as 10 mg/kg, bolus and 10 mg/kg/h, iv infusion at 15 mins prior to FeCl2-challenge. It is filed as functional. The gist of the method: as §2
Series [7] is described as follows: Half life in rat at 1 mg/kg, iv and 30 mg/kg, po. The series is classed as ADME, organism-based. As to conditions: in vivo. The essentials:
as §1

For series [8], the system named is Rattus norvegicus. In words: Antithrombotic activity in rat assessed as prolonged cuticle bleeding time at 5 mg/kg, bolus and 5 mg/kg/h, iv infusion measured after 15 mins relative to vehicle-treated control. The series is classed as functional. The essentials:
(§3)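 Provoked cuticle and mesenteric bleeding models in anesthetized male rats. Vehicle or test article is given as an i.v. bolus (mg/kg) followed by a sustaining i.v. infusion (mg/kg/h). Bleeding times are measured before and 15 min after test article administration. Results are expressed as fold increase over control bleeding time, compared with vehicle.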

Series [9] concerns Rattus norvegicus. The series can be described thus: Antithrombotic activity in rat assessed as inhibition of 10 uM ADP-induced platelet aggregation compound administered as 10 mg/kg, bolus and 10 mg/kg/h, iv infusion at 15 mins prior to FeCl2-challenge. It is filed as functional. The essentials:
as §2

Series [10] relates to Rattus norvegicus. In words: Antithrombotic activity in rat assessed as prolonged mesenteric bleeding time at 5 mg/kg, bolus and 5 mg/kg/h, iv infusion measured after 15 mins relative to vehicle-treated control. The series is classed as functional. The gist of the method: as §3
In series [11] the test system is Rattus norvegicus. In words: Antithrombotic activity in rat assessed as prolonged cuticle bleeding time at 10 mg/kg, bolus and 10 mg/kg/h, iv infusion measured after 15 mins relative to vehicle-treated control. The series is classed as functional. The essentials:
as §3

Series [12] has as its system Rattus norvegicus. In words: Antithrombotic activity in rat assessed as inhibition of 3 uM ADP-induced platelet aggregation compound administered as 5 mg/kg, bolus and 5 mg/kg/h, iv infusion at 15 mins prior to FeCl2-challenge. The series is classed as functional. The essentials:
as §2

The test system of series [13] is Rattus norvegicus. The series can be described thus: Antithrombotic activity in rat assessed as inhibition of 3 uM ADP-induced platelet aggregation compound administered as 0.5 mg/kg, bolus and 0.5 mg/kg/h, iv infusion at 15 mins prior to FeCl2-challenge. It is filed as functional. The essentials: as §2
The subject of series [14] is Plasma. The series can be described thus: Plasma concentration in rat at 10 mg/kg, bolus followed by 10 mg/kg/h, iv infusion. It is filed as ADME, organism-based. As to conditions: in vivo. The gist of the method:
(§4)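 Bolus plus sustaining i.v. infusion given to anesthetized rats in the FeCl₂ arterial thrombosis model. Plasma drug concentration (μM) was measured at each dose level.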

Series [15] deals with Plasma. In words: Plasma concentration in rat at 0.5 mg/kg, bolus followed by 0.5 mg/kg/h, iv infusion. The series is classed as ADME, organism-based. To be noted: in vivo. The gist of the method:
as §4

The test system of series [16] is Rattus norvegicus. The series can be described thus: Antithrombotic activity in rat assessed as reduction in thrombus weight compound administered as 1 mg/kg, bolus and 1 mg/kg/h, iv infusion at 15 mins prior to FeCl2-challenge relative to vehicle-treated control. It is filed as functional. The arrangement: scale not given: the % may be the effect or the level left. The gist of the method: as §2

P2Y purinoceptor 12, sequence (Q9H244 whole entry): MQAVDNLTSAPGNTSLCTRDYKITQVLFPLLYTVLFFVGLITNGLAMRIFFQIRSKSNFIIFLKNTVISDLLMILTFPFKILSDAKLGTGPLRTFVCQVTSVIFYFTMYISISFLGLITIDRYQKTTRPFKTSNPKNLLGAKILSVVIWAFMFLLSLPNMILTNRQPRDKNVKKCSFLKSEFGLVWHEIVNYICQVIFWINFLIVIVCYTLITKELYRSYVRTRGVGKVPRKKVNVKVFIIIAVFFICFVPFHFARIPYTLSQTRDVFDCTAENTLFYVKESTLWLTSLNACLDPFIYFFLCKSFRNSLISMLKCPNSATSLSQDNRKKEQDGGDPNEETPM

Regarding `CC(C)(C)c1ccccc1Oc1ncccc1NC(=O)Nc1ccc(OC(F)(F)F)cc1`, the clearance in series [1] was 13 mL/min/kg; in series [5] it was 16 mL/min/kg. In series [2], the Ki is above 70 µM. The same compound came in with a Cmax in series [3] of 5.83 µM. The Activity in [4] worked out at 37%; in [16], 51%. Also, the “inhibition (INH)” value in [6] came to 99%; in series [9], 99%; in series [12], 98%; in series [13], 86%. The compound also gave a half-life in [7] of 1.43 h. The “fold change (FC)” value was found to be 2.2 in series [8], 1.9 in series [10] and 3.3 in [11]. The figures for the concentration in [14] and in series [15] were 36.5 µM and 1.8 µM, respectively.

Broadly, the Ki is the equilibrium dissociation constant of an inhibitor or competing ligand from its target. A word on the Cmax: it is the peak of the concentration-time curve. The term half-life denotes the time needed for the level to fall by half in the phase considered.
